According to ChEMBL document CHEMBL3421570, “Combinatorial Libraries As a Tool for the Discovery of Novel, Broad-Spectrum Antibacterial Agents Targeting the ESKAPE Pathogens” (J Med Chem, 2015):
The source made the active and inactive calls.

Columns and labels:
Assay type in all cases: functional, organism-based
[1] = tested on: Klebsiella pneumoniae; test: Antimicrobial activity against Klebsiella pneumoniae assessed as inhibition of microbial growth at 45 uM after 24 hrs
How it was run: (§1)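 Broth microdilution single-concentration read: overnight cultures diluted 1:1000, compound in DMF (≤2.0%) added, 37°C for 24 h, growth inhibition scored visually by lack of turbidity; triplicate. Gram-positives grown in TSB, Gram-negatives in LB.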

[2] = tested on: Staphylococcus aureus; test: Antimicrobial activity against Staphylococcus aureus assessed as inhibition of microbial growth at 45 uM after 24 hrs; how it was run: as §1
[3] = tested on: Enterococcus faecium; test: Antimicrobial activity against Enterococcus faecium assessed as inhibition of microbial growth at 45 uM after 24 hrs; how it was run: as §1
[4] = tested on: Acinetobacter baumannii; test: Antimicrobial activity against Acinetobacter baumannii assessed as inhibition of microbial growth at 45 uM after 24 hrs; how it was run: as §1
[5] = tested on: Pseudomonas aeruginosa; test: Antimicrobial activity against Pseudomonas aeruginosa assessed as inhibition of microbial growth at 45 uM after 24 hrs; how it was run: as §1
[6] = tested on: Enterobacter cloacae; test: Antimicrobial activity against Enterobacter cloacae assessed as inhibition of microbial growth at 45 uM after 24 hrs; how it was run: as §1

Measured: growth inhibition (GI)

N=C1NC[C@H](CCCCN2C[C@H](CC3CCCCC3)N(CCc3ccc(-c4ccccc4)cc3)C2=N)N1CCC12CC3CC(CC(C3)C1)C2
active: all assays above

CCCC[C@H]1CN(CCCC[C@H]2CNC(=N)N2CCCCC2CCCCC2)C(=N)N1CCc1ccc(-c2ccccc2)cc1
active: all assays above

CCCCCCCN1C(=N)N(CCCC[C@H]2CNC(=N)N2CCC23CC4CC(CC(C4)C2)C3)C[C@H]1Cc1cccc2ccccc12
active: all assays above

CCCCCCCN1C(=N)N(CCCC[C@H]2CNC(=N)N2CCC23CC4CC(CC(C4)C2)C3)C[C@@H]1CC1CCCCC1
active: all assays above

CCCC[C@H]1CN(CCCC[C@H]2CNC(=N)N2CCC23CC4CC(CC(C4)C2)C3)C(=N)N1CCc1ccc(-c2ccccc2)cc1
active: all assays above

N=C1NC[C@H](CCCCN2C[C@H](CC3CCCCC3)N(CCc3ccc(-c4ccccc4)cc3)C2=N)N1CCCCC1CCCCC1
active: all assays above

CCCCCCCN1C(=N)N(CCCC[C@H]2CNC(=N)N2CCCCC2CCCCC2)C[C@H]1Cc1cccc2ccccc12
active: all assays above
